Blank lines part the entries; values can stand above or below the compound they belong to. Calls of active or inactive are those of the source. No cut-off for these calls is given here.
Assays:
[1] = Inhibition of bovine spleen adenosine deaminase type 9 by spectrophotometry; parameters: species or system Bos taurus
Outline: (§1)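 Bovine spleen ADA type IX (0.3 nM) with 50 µM adenosine in 50 mM potassium phosphate, pH 7.2, at 30 °C. Deamination read as the A262 change over 2 min, against a substrate-free blank. DMSO ≤4% final. Screened at 10^-5 M; actives retested at 10-5 to 10-11 M in triplicate. IC50 taken by linear regression of log concentration-response, then converted to Ki by Cheng-Prusoff.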

Rattus norvegicus [2] = assay: Antiinflammatory activity in DNBS-induced Sprague-Dawley rat colitis model assessed as reduction in DNBS-induced increase in colonic tissue malondialdehyde level at 5 to 45 umol/kg, ip for 7 days administered 1 day before colitis induction; type: functional, organism-based
Outline: (§2)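 Rats (male Sprague-Dawley) received intrarectal DNBS (15 mg in 50% ethanol), with ip dosing for 7 days from 1 day before; n=6 per group. Colon was taken at day 6, homogenized in cold 20 mmol/L Tris-HCl, pH 7.4, and spun 1500g for 10 min at 4 °C. MDA was measured by colorimetric kit and expressed as µmol per mg tissue.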

Rattus norvegicus [3] = assay: Antiinflammatory activity in DNBS-induced Sprague-Dawley rat colitis model assessed as reduction in DNBS-induced increase in spleen weight at 0.25 umol/kg, ip for 7 days administered 1 day before colitis induction; type: functional, organism-based
Outline: (§3)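 Colitis was induced in male Sprague-Dawley rats (250-300 g) by intrarectal DNBS, 15 mg in 0.25 mL 50% ethanol, under isoflurane. Drug was given ip daily for 7 days from 1 day before induction; six rats per group; vehicle controls. Spleen was weighed at assessment 6 days after DNBS and expressed as % increase, as an index of systemic inflammation.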

Rattus norvegicus [4] = assay: Antiinflammatory activity in DNBS-induced Sprague-Dawley rat colitis model assessed as reduction in DNBS-induced macroscopic damage in colon at 0.25 umol/kg, ip for 7 days administered 1 day before colitis induction; type: functional, organism-based
Outline: (§4)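 DNBS colitis was induced in male Sprague-Dawley rats (250-300 g): 15 mg in 0.25 mL 50% ethanol given intrarectally. Dosing was ip for 7 days, beginning 1 day before DNBS; n=6 per group; vehicle controls. Six days after DNBS, the whole colon was scored for macroscopic damage by two observers blinded to treatment.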

Rattus norvegicus [5] = assay: Antiinflammatory activity in DNBS-induced Sprague-Dawley rat colitis model assessed as reduction in DNBS-induced increase in colonic tissue malondialdehyde level at 0.25 umol/kg, ip for 7 days administered 1 day before colitis induction; type: functional, organism-based; outline: as §2
Rattus norvegicus [6] = assay: Antiinflammatory activity in DNBS-induced Sprague-Dawley rat colitis model assessed as reduction in DNBS-induced increase in colonic tissue TNFalpha level at 0.25 umol/kg, ip for 7 days administered 1 day before colitis induction; type: functional, organism-based
Outline: (§5)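 In male Sprague-Dawley rats with intrarectal DNBS colitis (15 mg in 50% ethanol), dosing was ip for 7 days from 1 day before induction; six per group. Colon samples from day 6 were stored at -80 °C, homogenized at 4 °C in PBS, pH 7.2 (0.3 mL/100 mg), and centrifuged at 13400g for 20 min. TNF-α was measured by ELISA and expressed as pg/mg tissue.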

Bos taurus = species on record: Bos taurus; assay: Inhibition of bovine spleen adenosine deaminase type 9 at <= 10 uM by spectrophotometry; outline: as §1
Rattus norvegicus [7] = assay: Toxicity in Sprague-Dawley rat assessed as behavioral changes at 5 to 45 umol/kg, ip for 7days; type: organism-based; settings: in vivo, 168 h
Rattus norvegicus [8] = assay: Antiinflammatory activity in ip dosed Sprague-Dawley rat colitis model assessed as reduction in DNBS-induced increase in spleen weight administered for 7 days 1 day before colitis induction; type: functional, organism-based; outline: as §3
Rattus norvegicus [9] = assay: Toxicity in Sprague-Dawley rat assessed as variation in body weight at 5 to 45 umol/kg, ip for 7days; type: organism-based; settings: in vivo, 168 h
Rattus norvegicus [10] = assay: Antiinflammatory activity in DNBS-induced Sprague-Dawley rat colitis model assessed as body weight loss at 15 umol/kg, ip for 7 days administered 1 day before colitis induction; type: functional
Outline: (§6)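 Male Sprague-Dawley rats (250-300 g) under brief isoflurane received 15 mg DNBS in 0.25 mL 50% ethanol intrarectally, 8 cm proximal to anus. Drug was given ip for 7 days starting 1 day before DNBS; controls received vehicle; n=6 per group. Body weight was recorded daily from the start of dosing, and the change was taken at day 6 after DNBS.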

Rattus norvegicus [11] = assay: Antiinflammatory activity in DNBS-induced Sprague-Dawley rat colitis model assessed as DNBS-induced macroscopic damage in colon at 45 umol/kg, ip for 7 days administered 1 day before colitis induction; type: functional; outline: as §4
Rattus norvegicus [12] = assay: Antiinflammatory activity in ip dosed Sprague-Dawley rat colitis model assessed as reduction in DNBS-induced decrease in body weight administered for 7 days 1 day before colitis induction; type: functional, organism-based; outline: as §6
Rattus norvegicus [13] = assay: Antiinflammatory activity in DNBS-induced Sprague-Dawley rat colitis model assessed as body weight gain at 45 umol/kg, ip for 7 days administered 1 day before colitis induction; type: functional; outline: as §6
Rattus norvegicus [14] = assay: Antiinflammatory activity in DNBS-induced Sprague-Dawley rat colitis model assessed as DNBS-induced increase in spleen weight at 45 umol/kg, ip for 7 days administered 1 day before colitis induction; type: functional; outline: as §3
Rattus norvegicus [15] = assay: Antiinflammatory activity in DNBS-induced Sprague-Dawley rat colitis model assessed as DNBS-induced increase in spleen weight at 15 umol/kg, ip for 7 days administered 1 day before colitis induction; type: functional; outline: as §3
Rattus norvegicus [16] = assay: Antiinflammatory activity in DNBS-induced Sprague-Dawley rat colitis model assessed as DNBS-induced increase in colonic tissue TNFalpha level at 45 umol/kg, ip for 7 days administered 1 day before colitis induction; type: functional; outline: as §5
Rattus norvegicus [17] = assay: Antiinflammatory activity in ip dosed Sprague-Dawley rat colitis model assessed as reduction in DNBS-induced macroscopic damage in colon administered for 7 days 1 day before colitis induction; type: functional, organism-based; outline: as §4
Rattus norvegicus [18] = assay: Toxicity in Sprague-Dawley rat assessed as variation in food intake at 5 to 45 umol/kg, ip for 7days; type: organism-based; settings: in vivo, 168 h
Rattus norvegicus [19] = assay: Antiinflammatory activity in ip dosed Sprague-Dawley rat colitis model assessed as reduction in DNBS-induced increase in colonic tissue TNFalpha level administered for 7 days 1 day before colitis induction; type: functional, organism-based; outline: as §5
Rattus norvegicus [20] = assay: Toxicity in Sprague-Dawley rat assessed as mortality at 5 to 45 umol/kg, ip for 7days; type: organism-based; settings: in vivo, 168 h
Rattus norvegicus [21] = assay: Antiinflammatory activity in DNBS-induced Sprague-Dawley rat colitis model assessed as DNBS-induced increase in spleen weight at 5 umol/kg, ip for 7 days administered 1 day before colitis induction; type: functional; outline: as §3
Rattus norvegicus [22] = assay: Antiinflammatory activity in DNBS-induced Sprague-Dawley rat colitis model assessed as body weight loss at 5 umol/kg, ip for 7 days administered 1 day before colitis induction; type: functional; outline: as §6
Rattus norvegicus [23] = assay: Antiinflammatory activity in ip dosed Sprague-Dawley rat colitis model assessed as reduction in DNBS-induced increase in colonic tissue malondialdehyde level administered for 7 days 1 day before colitis induction; type: functional, organism-based; outline: as §2
Rattus norvegicus [24] = assay: Antiinflammatory activity in DNBS-induced Sprague-Dawley rat colitis model assessed as DNBS-induced macroscopic damage in colon at 5 umol/kg, ip for 7 days administered 1 day before colitis induction; type: functional; outline: as §4
Rattus norvegicus [25] = assay: Antiinflammatory activity in DNBS-induced Sprague-Dawley rat colitis model assessed as DNBS-induced macroscopic damage in colon at 15 umol/kg, ip for 7 days administered 1 day before colitis induction; type: functional; outline: as §4

- Ki [1]: 15.6 nM
SMILES: COc1ccc(C(=O)Nc2ccc(Cn3cc4c(=O)[nH]cnc4n3)cc2)cc1

SMILES: C[C@@H]1C[C@H]2[C@@H]3CCC4=CC(=O)C=C[C@]4(C)[C@@]3(F)[C@@H](O)C[C@]2(C)[C@@]1(O)C(=O)CO
- Activity (Rattus norvegicus [2]): Active
- Activity (Rattus norvegicus [3]): Active
- Activity (Rattus norvegicus [4]): Active
- Activity (Rattus norvegicus [5]): Active
- Activity (Rattus norvegicus [6]): Active

- Ki [1]: 1.14 nM
SMILES: CCCCCC[C@H]([C@H](C)O)n1cnc2c(N)ncnc21 [(+)-EHNA]

- Ki [1]: 2.42 nM
SMILES: O=C(Nc1ccccc1)Nc1ccc(Cn2cc3c(=O)[nH]cnc3n2)cc1

- Ki [1]: 12.7 nM
SMILES: O=C(Nc1ccc(Cn2cc3c(=O)[nH]cnc3n2)cc1)c1ccccc1

- Ki [1]: 0.51 nM
SMILES: O=C(Nc1ccc(Cn2cc3c(=O)[nH]cnc3n2)cc1)c1ccc(C(F)(F)F)cc1

- Ki [1]: 2.01 nM
SMILES: CN(C)c1ccc(NC(=O)Nc2ccc(Cn3cc4c(=O)[nH]cnc4n3)cc2)cc1

- Ki [1]: 1.15 nM
SMILES: O=C(Nc1ccc(F)cc1)Nc1ccc(Cn2cc3c(=O)[nH]cnc3n2)cc1

- Ki [1]: 186 nM
SMILES: O=C(Nc1ccc(Cc2ccccc2)cc1)Nc1ccc(Cn2cc3c(=O)[nH]cnc3n2)cc1

- Activity (Bos taurus): inactive
SMILES: CCCCCCCCCn1cc2c(=O)[nH]cnc2n1

- Ki [1]: 85.7 nM
SMILES: O=C(NCc1ccccc1)Nc1ccc(Cn2cc3c(=O)[nH]cnc3n2)cc1

- Ki [1]: 108 nM
SMILES: O=C(Nc1ccc(Cn2cc3c(=O)[nH]cnc3n2)cc1)Nc1ccc(OCc2ccccc2)cc1

- Ki [1]: 0.96 nM
SMILES: O=C(Nc1ccc(Cn2cc3c(=O)[nH]cnc3n2)cc1)c1ccc(F)cc1

SMILES: O=C(Nc1ccc(Cn2cc3c(=O)[nH]cnc3n2)cc1)Nc1ccc(C(F)(F)F)cc1
- Activity (Rattus norvegicus [7]): Non-toxic
- Activity (Rattus norvegicus [8]): Dose-dependent effect
- Activity (Rattus norvegicus [9]): Non-toxic
- Activity (Rattus norvegicus [10]): 10.4 g
- Ki [1]: 0.16 nM
- Activity (Rattus norvegicus [11]): 4.3
- Activity (Rattus norvegicus [2]): Active
- Activity (Rattus norvegicus [12]): Dose-dependent effect
- Activity (Rattus norvegicus [13]): 2.3 g
- Activity (Rattus norvegicus [14]): 10.1%
- Activity (Rattus norvegicus [15]): 18.9%
- Activity (Rattus norvegicus [16]): 5.8 pg/mg
- Activity (Rattus norvegicus [17]): Dose-dependent effect
- Activity (Rattus norvegicus [18]): Non-toxic
- Activity (Rattus norvegicus [19]): Dose-dependent effect
- Activity (Rattus norvegicus [20]): Non-toxic
- Activity (Rattus norvegicus [21]): 23.8%
- Activity (Rattus norvegicus [22]): 16.5 g
- Activity (Rattus norvegicus [23]): Dose-dependent effect
- Activity (Rattus norvegicus [5]): Active
- Activity (Rattus norvegicus [24]): 6.9
- Activity (Rattus norvegicus [25]): 5.6

- Activity (Bos taurus): inactive
SMILES: CCCCCCCCCCn1cc2c(=O)[nH]cnc2n1

- Ki [1]: 28.3 nM
SMILES: COc1ccc(NC(=O)Nc2ccc(Cn3cc4c(=O)[nH]cnc4n3)cc2)cc1

- Activity (Bos taurus): inactive
SMILES: CCCCCCCCCCCn1cc2c(=O)[nH]cnc2n1

- Ki [1]: 47.9 nM
SMILES: O=C(Cc1ccccc1)Nc1ccc(Cn2cc3c(=O)[nH]cnc3n2)cc1

From ChEMBL document CHEMBL1152769, “Exploiting the pyrazolo[3,4-d]pyrimidin-4-one ring system as a useful template to obtain potent adenosine deaminase inhibitors” (J Med Chem, 2009)
